Measured values as given in ChEMBL document CHEMBL1151702, “Using an aryl phenanthroimidazole moiety as a conjugated flexible intercalator to improve the hybridization efficiency of a triplex-forming oligonucleotide” (Bioorg Med Chem, 2008).

Key:
Assay type in all cases: nucleic-acid assay
[1] = test system: Nucleic Acid; experiment: Binding affinity to synthetic double stranded DNA D2 at 1.5 uM at pH 6.0 by thermal denaturation study
Method in brief: (§1)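 Parallel triplex melting: target duplex assembled from strands at 1.0 µM each, TFO third strand added at 1.5 µM. Buffer 20 mM sodium cacodylate, 100 mM NaCl, 10 mM MgCl₂, at the pH of the line. Samples heated to 80 °C for 5 min, cooled to 5 °C and held 30 min. Absorbance read at 260 nm while heating at 1.0 °C/min; Tm taken as the first-derivative maximum.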

[2] = test system: Nucleic Acid; experiment: Binding affinity to synthetic double stranded DNA D1 at 1.5 uM at pH 7.2 by thermal denaturation study; method in brief: as §1
[3] = test system: Nucleic Acid; experiment: Binding affinity to synthetic oligonucleotide ON20 at 1.0 uM at pH 7.0 by thermal denaturation study
Method in brief: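 DNA/RNA antiparallel duplex: each strand at 1.0 µM in 10 mM sodium phosphate, 140 mM NaCl, 1 mM EDTA, pH 7.0. Heated to 80 °C for 5 min, cooled to 5 °C and held 30 min. Absorbance followed at 260 nm during a 1.0 °C/min temperature ramp; Tm is the first-derivative maximum.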

[4] = test system: Nucleic Acid; experiment: Binding affinity to synthetic oligonucleotide ON19 at 1.0 uM at pH 6.0 by thermal denaturation study
Method in brief: (§2)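 Duplex melting: complementary strands at 1.0 µM each in 20 mM sodium cacodylate, 100 mM NaCl, 10 mM MgCl₂, at the pH of the line. Annealed at 80 °C for 5 min, then cooled to 5 °C and held 30 min. UV absorbance read at 260 nm with heating at 1.0 °C/min; Tm is the maximum of the first-derivative curve.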

[5] = test system: Nucleic Acid; experiment: Binding affinity to synthetic double stranded DNA D3 at 1.5 uM at pH 6.0 by thermal denaturation study; method in brief: as §1
[6] = test system: Nucleic Acid; experiment: Binding affinity to synthetic oligonucleotide ON18 at 1.0 uM at pH 6.0 by thermal denaturation study; method in brief: as §2
[7] = test system: Nucleic Acid; experiment: Binding affinity to synthetic oligonucleotide ON19 at 1.0 uM at pH 7.2 by thermal denaturation study; method in brief: as §2
[8] = test system: Nucleic Acid; experiment: Binding affinity to synthetic double stranded DNA D4 at 1.5 uM at pH 6.0 by thermal denaturation study; method in brief: as §1
[9] = test system: Nucleic Acid; experiment: Binding affinity to synthetic double stranded DNA D1 at 1.5 uM at pH 6.0 by thermal denaturation study; method in brief: as §1

Tm [1] | Tm [2] | Tm [3] | Tm [4] | Tm [5] | Tm [6] | Tm [7] | Tm [8] | Tm [9] | SMILES
21 °C | 18.5 °C | 49.5 °C | 47.5 °C | 22.5 °C | 19.5 °C | 47.5 °C | 26 °C | 38.5 °C | Cc1cn([C@H]2C[C@H](OP(=O)(O)OC[C@H]3O[C@@H](n4cc(C)c(=O)[nH]c4=O)C[C@@H]3O[PH](O)(O)OC[C@H]3O[C@@H](n4cc(C)c(=O)[nH]c4=O)C[C@@H]3OP(=O)(O)OC[C@H]3O[C@@H](n4cc(C)c(=O)[nH]c4=O)C[C@@H]3OP(=O)(O)OC[C@H]3O[C@@H](n4cc(C)c(=O)[nH]c4=O)C[C@@H]3O)[C@@H](COC[C@H](CCOc3ccc(-c4nc5c6ccccc6c6ccccc6c5[nH]4)c4ccccc34)OP(=O)(O)O[C@H]3C[C@H](n4cc(C)c(=O)[nH]c4=O)O[C@@H]3COP(=O)(O)O[C@H]3C[C@H](n4ccc(N)nc4=O)O[C@@H]3COP(=O)(O)O[C@H]3C[C@H](n4cc(C)c(=O)[nH]c4=O)O[C@@H]3COP(=O)(O)O[C@H]3C[C@H](n4cc(C)c(=O)[nH]c4=O)O[C@@H]3COP(=O)(O)O[C@H]3C[C@H](n4cc(C)c(=O)[nH]c4=O)O[C@@H]3COP(=O)(O)O[C@H]3C[C@H](n4ccc(N)nc4=O)O[C@@H]3COP(=O)(O)O[C@H]3C[C@H](n4ccc(N)nc4=O)O[C@@H]3COP(=O)(O)O[C@H]3C[C@H](n4ccc(N)nc4=O)O[C@@H]3COP(=O)(O)O[C@H]3C[C@H](n4ccc(N)nc4=O)O[C@@H]3CO)O2)c(=O)[nH]c1=O
24 °C | 15 °C | 42.5 °C | 38.5 °C | 33.5 °C | 20.5 °C | 38.5 °C | 17.5 °C | 46.5 °C | Cc1cn([C@H]2C[C@H](OP(=O)(O)OC[C@H]3O[C@@H](n4ccc(N)nc4=O)C[C@@H]3OP(=O)(O)OC[C@H]3O[C@@H](n4cc(C)c(=O)[nH]c4=O)C[C@@H]3OP(=O)(O)O[C@@H](CCOc3ccc(-c4nc5c6ccccc6c6ccccc6c5[nH]4)c4ccccc34)COC[C@H]3O[C@@H](n4cc(C)c(=O)[nH]c4=O)C[C@@H]3OP(=O)(O)OC[C@H]3O[C@@H](n4cc(C)c(=O)[nH]c4=O)C[C@@H]3O[PH](O)(O)OC[C@H]3O[C@@H](n4cc(C)c(=O)[nH]c4=O)C[C@@H]3OP(=O)(O)OC[C@H]3O[C@@H](n4cc(C)c(=O)[nH]c4=O)C[C@@H]3OP(=O)(O)OC[C@H]3O[C@@H](n4cc(C)c(=O)[nH]c4=O)C[C@@H]3O)[C@@H](COC[C@H](CCOc3ccc(-c4nc5c6ccccc6c6ccccc6c5[nH]4)c4ccccc34)OP(=O)(O)O[C@H]3C[C@H](n4cc(C)c(=O)[nH]c4=O)O[C@@H]3COP(=O)(O)O[C@H]3C[C@H](n4cc(C)c(=O)[nH]c4=O)O[C@@H]3COP(=O)(O)O[C@H]3C[C@H](n4ccc(N)nc4=O)O[C@@H]3COP(=O)(O)O[C@H]3C[C@H](n4ccc(N)nc4=O)O[C@@H]3COP(=O)(O)O[C@H]3C[C@H](n4ccc(N)nc4=O)O[C@@H]3COP(=O)(O)O[C@H]3C[C@H](n4ccc(N)nc4=O)O[C@@H]3CO)O2)c(=O)[nH]c1=O
 | 25 °C | 51 °C | 51 °C |  | 34.5 °C | 50.5 °C |  | 43.5 °C | Cc1cn([C@H]2C[C@H](OP(=O)(O)OC[C@H]3O[C@@H](n4cc(C)c(=O)[nH]c4=O)C[C@@H]3OP(=O)(O)OC[C@H]3O[C@@H](n4cc(C)c(=O)[nH]c4=O)C[C@@H]3O[PH](O)(O)OC[C@H]3O[C@@H](n4cc(C)c(=O)[nH]c4=O)C[C@@H]3OP(=O)(O)OC[C@H]3O[C@@H](n4cc(C)c(=O)[nH]c4=O)C[C@@H]3OP(=O)(O)OC[C@H]3O[C@@H](n4cc(C)c(=O)[nH]c4=O)C[C@@H]3O)[C@@H](COC[C@@H](CCOc3ccc(-c4nc5c6ccccc6c6ccccc6c5[nH]4)cc3)OP(=O)(O)O[C@H]3C[C@H](n4ccc(N)nc4=O)O[C@@H]3COP(=O)(O)O[C@H]3C[C@H](n4cc(C)c(=O)[nH]c4=O)O[C@@H]3COP(=O)(O)O[C@H]3C[C@H](n4cc(C)c(=O)[nH]c4=O)O[C@@H]3COP(=O)(O)O[C@H]3C[C@H](n4cc(C)c(=O)[nH]c4=O)O[C@@H]3COP(=O)(O)O[C@H]3C[C@H](n4ccc(N)nc4=O)O[C@@H]3COP(=O)(O)O[C@H]3C[C@H](n4ccc(N)nc4=O)O[C@@H]3COP(=O)(O)O[C@H]3C[C@H](n4ccc(N)nc4=O)O[C@@H]3COP(=O)(O)O[C@H]3C[C@H](n4ccc(N)nc4=O)O[C@@H]3CO)O2)c(=O)[nH]c1=O
